Data reported in ChEMBL document CHEMBL1139356, “New uracil dimers showing erythroid differentiation inducing activities” (J Med Chem, 2009).
pIC50: −log10 of the molar value. One block for each molecule: values may come before it. Calls of active or inactive are those of the source. The calls are words filed in the database; no cut-off is given here.

Legend:
K562 [1] = test: Inhibition of erythroid differentiation in human K562 cell assessed benzidine positive cells at 600 uM after 6 days by benzidine staining assay; type: functional
Procedure, shortened: (§1)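 K562 cells seeded at 30 000 cells/mL and cultured with compound at the stated concentration for a 6-day induction period. Benzidine staining scores the percentage of hemoglobin-containing (benzidine-positive) cells. Values are average ± SD of three independent experiments.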

K562 [2] = test: Inhibition of erythroid differentiation in human K562 cell assessed benzidine positive cells at 100 uM after 6 days by benzidine staining assay; type: functional; parameters: scale not given: the % may be the effect or the level left; procedure, shortened: as §1
K562 [3] = test: Inhibition of erythroid differentiation in human K562 cell assessed benzidine positive cells at 400 uM after 6 days by benzidine staining assay; type: functional
Procedure, shortened: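 K562 cells cultured with 400 µM compound for 6 days. The proportion of hemoglobin-containing cells was scored by benzidine staining. Values are average ± SD of four independent experiments.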

K562 [4] = test: Inhibition of erythroid differentiation in human K562 cell assessed benzidine positive cells at 200 uM after 6 days by benzidine staining assay; type: functional; procedure, shortened: as §1
K562 [5] = test: Antiproliferative activity against human K562 cells after 4 days; type: functional, cell-based; conditions: K562, 96 h
K562 [6] = test: Inhibition of erythroid differentiation in human K562 cell assessed benzidine positive cells at 800 uM after 6 days by benzidine staining assay; type: functional; parameters: scale not given: the % may be the effect or the level left; procedure, shortened: as §1
K562 [7] = test: Inhibition of erythroid differentiation in human K562 cell assessed benzidine positive cells at 2 mM after 6 days by benzidine staining assay; type: functional; parameters: scale not given: the % may be the effect or the level left; procedure, shortened: as §1
K562 [8] = test: Inhibition of erythroid differentiation in human K562 cell assessed benzidine positive cells at 1 mM after 6 days by benzidine staining assay; type: functional; parameters: scale not given: the % may be the effect or the level left; procedure, shortened: as §1
[9] = Antiproliferative activity against human IB3-1 cells after 4 days; type: functional, cell-based; conditions: IB3-1, 96 h
MDA-MB-231 = test: Antiproliferative activity against human MDA-MB-231 cells after 4 days; type: functional, cell-based; conditions: MDA-MB-231, 96 h
K562 [10] = test: Antiproliferative activity against human K562 cells after 4 days; conditions: K562, 96 h
MCF7 = test: Antiproliferative activity against human MCF7 cells after 4 days; type: functional, cell-based; conditions: MCF7, 96 h
RD = test: Antiproliferative activity against human RD cells after 4 days; type: functional, cell-based; conditions: 96 h
K562 [11] = test: Inhibition of erythroid differentiation in human K562 cell assessed benzidine positive cells at 500 nM after 6 days by benzidine staining assay; type: functional; parameters: scale not given: the % may be the effect or the level left; conditions: in the assay text read “at 100 nM” for “at 500 nM”; procedure, shortened: as §1
K562 [12] = test: Inhibition of erythroid differentiation in human K562 cell assessed benzidine positive cells at 300 uM after 6 days by benzidine staining assay; type: functional; parameters: scale not given: the % may be the effect or the level left; procedure, shortened: as §1

pIC50 (K562 [5]): 4.12
Compound: CCCCCCCCn1cc(C(=O)NCc2ccccc2)c(=O)[nH]c1=O
Activity (K562 [1]): inactive | Activity (K562 [2]): 5% | Activity (K562 [3]): inactive | Activity (K562 [4]): inactive

pIC50 (K562 [5]): 3.27
Compound: CCCCNC(=O)c1cn(C)c(=O)[nH]c1=O
Activity (K562 [6]): 5%

Compound: CCCC(=O)O [BUTYRIC ACID]
Activity (K562 [7]): 32.5%

Compound: CO[C@H]1C[C@@H]2CC[C@@H](C)[C@@](O)(O2)C(=O)C(=O)N2CCCC[C@H]2C(=O)O[C@H]([C@H](C)C[C@@H]2CC[C@@H](O)[C@H](OC)C2)CC(=O)[C@H](C)/C=C(\C)[C@@H](O)[C@@H](OC)C(=O)[C@H](C)C[C@H](C)/C=C/C=C/C=C/1C [SIROLIMUS]
Activity (K562 [8]): 75.5%

pIC50 (K562 [5]): 3.61
Compound: CCCCCCCCn1cc(C(=O)NCc2cccc(CNC(=O)c3cn(CCCCCCCC)c(=O)[nH]c3=O)c2)c(=O)[nH]c1=O
Activity (K562 [4]): 40%

pIC50 (K562 [5]): 3.66
Compound: CCCCCCCCn1cc(C(=O)NCCCCCCCNC(=O)c2cn(CCCCCCCC)c(=O)[nH]c2=O)c(=O)[nH]c1=O
Activity (K562 [1]): 50%

pIC50 (K562 [5]): < 3.10
Compound: CCOC(=O)Cn1cc(C(=O)NCCOCCNC(=O)c2cn(CC(=O)OCC)c(=O)[nH]c2=O)c(=O)[nH]c1=O
Activity (K562 [6]): 1%

pIC50 (K562 [5]): 3.29 | pIC50 (MDA-MB-231): 3.77 | pIC50 (K562 [10]): 3.29 | pIC50 (MCF7): 3.70
Compound: CCCCCCCCn1cc(C(=O)NCc2ccc3ccc(CNC(=O)c4cn(CCCCCCCC)c(=O)[nH]c4=O)cc3c2)c(=O)[nH]c1=O
Activity (K562 [1]): 78% | pIC50 [9]: 3.30 | Activity (K562 [3]): 52% | pIC50 (RD): 4.12

pIC50 (K562 [5]): 3.22
Compound: CCCCCCCCn1cc(C(=O)NCCCCCCNC(=O)c2cn(CCCCCCCC)c(=O)[nH]c2=O)c(=O)[nH]c1=O
Activity (K562 [1]): 40%

pIC50 (K562 [5]): < 3.10
Compound: COC(=O)c1c[nH]c(=O)[nH]c1=O [ISOOROTIC ACID METHYL ESTER]
Activity (K562 [6]): 5%

Compound: CO[C@H](C(=O)[C@@H](O)[C@@H](C)O)[C@@H]1Cc2cc3cc(O[C@H]4C[C@@H](O[C@@H]5C[C@@H](O)[C@H](O)[C@@H](C)O5)[C@H](O)[C@@H](C)O4)c(C)c(O)c3c(O)c2C(=O)[C@H]1O[C@H]1C[C@@H](O[C@@H]2C[C@@H](O)[C@@H](O[C@@H]3C[C@](C)(O)[C@H](O)[C@@H](C)O3)[C@@H](C)O2)[C@H](O)[C@@H](C)O1 [PLICAMYCIN]
Activity (K562 [11]): 86.8%

pIC50 (K562 [5]): 3.61
Compound: CCCCCCCCn1cc(C(=O)O)c(=O)[nH]c1=O
Activity (K562 [12]): 30%

pIC50 (K562 [5]): 3.38
Compound: CCCCCCCCn1cc(C(=O)NCCCCCCCCNC(=O)c2cn(CCCCCCCC)c(=O)[nH]c2=O)c(=O)[nH]c1=O
Activity (K562 [1]): 45%
